Source: ChEMBL document CHEMBL3414552, “Design and structure activity relationship of tumor-homing histone deacetylase inhibitors conjugated to folic and pteroic acids” (Eur J Med Chem, 2015)
Active and inactive are the calls of the source. No cut-off for these calls is given here.

Target: T1, Protein deacetylase HDAC6 (Homo sapiens) (UniProt Q9UBN7)
T1 sequence (whole entry): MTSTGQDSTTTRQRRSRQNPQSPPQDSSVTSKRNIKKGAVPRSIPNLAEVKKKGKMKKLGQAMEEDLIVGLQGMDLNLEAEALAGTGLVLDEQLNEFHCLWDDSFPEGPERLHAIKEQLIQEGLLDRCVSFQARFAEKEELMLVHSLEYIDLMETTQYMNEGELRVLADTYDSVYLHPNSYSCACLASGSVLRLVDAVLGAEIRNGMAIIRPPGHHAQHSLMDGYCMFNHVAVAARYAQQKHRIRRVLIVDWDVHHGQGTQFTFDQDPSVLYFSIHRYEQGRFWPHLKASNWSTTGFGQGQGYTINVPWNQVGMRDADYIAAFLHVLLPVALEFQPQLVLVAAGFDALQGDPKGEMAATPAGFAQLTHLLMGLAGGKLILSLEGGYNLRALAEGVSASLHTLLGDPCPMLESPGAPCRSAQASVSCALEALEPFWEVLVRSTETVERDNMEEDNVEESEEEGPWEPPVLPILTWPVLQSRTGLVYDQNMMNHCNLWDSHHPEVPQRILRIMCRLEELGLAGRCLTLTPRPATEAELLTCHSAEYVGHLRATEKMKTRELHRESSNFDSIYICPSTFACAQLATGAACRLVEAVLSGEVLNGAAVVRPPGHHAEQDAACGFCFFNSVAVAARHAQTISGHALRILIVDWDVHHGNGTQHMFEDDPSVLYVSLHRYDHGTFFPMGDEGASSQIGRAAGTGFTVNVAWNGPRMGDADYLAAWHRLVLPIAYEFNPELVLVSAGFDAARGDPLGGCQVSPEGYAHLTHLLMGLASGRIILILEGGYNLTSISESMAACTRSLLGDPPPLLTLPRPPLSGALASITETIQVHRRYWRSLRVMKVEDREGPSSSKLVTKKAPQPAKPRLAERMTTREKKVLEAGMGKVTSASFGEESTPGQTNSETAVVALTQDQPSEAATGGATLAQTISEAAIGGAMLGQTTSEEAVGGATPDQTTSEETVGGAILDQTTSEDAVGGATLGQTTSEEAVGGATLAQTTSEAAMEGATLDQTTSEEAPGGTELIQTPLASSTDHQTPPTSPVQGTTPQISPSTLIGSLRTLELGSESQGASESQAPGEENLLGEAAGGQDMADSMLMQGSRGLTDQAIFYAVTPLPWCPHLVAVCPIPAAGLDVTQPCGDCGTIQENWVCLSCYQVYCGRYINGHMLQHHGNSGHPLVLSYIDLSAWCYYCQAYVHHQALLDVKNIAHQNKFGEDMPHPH
Test: Inhibition of HDAC6 in human KB cells assessed as increase in tubulin acetylation at >= IC50 after 4 hrs by Western blotting analysis
Assay type: cell-based
Settings: not given
Procedure, shortened: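 KB cells were plated for 24 h, then compound-treated for 4 h (tubulin acetylation) or 24 h (histone H4 acetylation). Cells were PBS-washed and lysed in CelLytic M with protease inhibitor cocktail. Protein was Bradford-quantified and equal amounts were resolved by SDS-PAGE at 100 V. Detection used IRDye680 and IRDye800 secondary antibodies.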

Compound | Activity
Nc1nc2ncc(CNc3ccc(C(=O)NCCCCCCCC(=O)NO)cc3)nc2c(=O)[nH]1 | Active
Nc1nc2ncc(CNc3ccc(C(=O)NCCCCCCC(=O)NO)cc3)nc2c(=O)[nH]1 | Active

Tested on: KB
Test: Cytotoxicity against human KB cells at 100 uM after 72 hrs by MTS assay
Assay type: functional
Settings: not given
Procedure, shortened: (§1)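 Cells kept in folate-free RPMI with 10% FBS and 1% pen/strep (KB, HeLa) or DMEM with 10% FBS and 1% pen/strep (A549). For the assay, cells were plated in folate-free RPMI for 24 h, then drug-treated for 72 h at 0.1% DMSO. Viability was read by MTS. Mean ± SD from at least 2 independent triplicate experiments.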

Compound | inhibition at 100 µM
Nc1nc2ncc(CNc3ccc(C(=O)NCCCCCC(=O)NO)cc3)nc2c(=O)[nH]1 | 25%
Nc1nc2ncc(CNc3ccc(C(=O)NCCCCCCCCC(=O)NO)cc3)nc2c(=O)[nH]1 | 33%
Nc1nc2ncc(CNc3ccc(C(=O)N[C@@H](CCC(=O)NCCCCCCCC(=O)NO)C(=O)O)cc3)nc2c(=O)[nH]1 | < 20%
Nc1nc2ncc(CNc3ccc(C(=O)NCCCCCCCCCC(=O)NO)cc3)nc2c(=O)[nH]1 | 47%
Nc1nc2ncc(CNc3ccc(C(=O)NCCCCC(=O)NO)cc3)nc2c(=O)[nH]1 | < 20%
Nc1nc2ncc(CNc3ccc(C(=O)N[C@@H](CCC(=O)NCCCCCCC(=O)NO)C(=O)O)cc3)nc2c(=O)[nH]1 | < 20%
Nc1nc2ncc(CNc3ccc(C(=O)NCCCC(=O)NO)cc3)nc2c(=O)[nH]1 | < 20%

Target: T2, Histone deacetylase 8 (Homo sapiens, UniProt Q9BY41)
T2 sequence (Q9BY41 whole entry): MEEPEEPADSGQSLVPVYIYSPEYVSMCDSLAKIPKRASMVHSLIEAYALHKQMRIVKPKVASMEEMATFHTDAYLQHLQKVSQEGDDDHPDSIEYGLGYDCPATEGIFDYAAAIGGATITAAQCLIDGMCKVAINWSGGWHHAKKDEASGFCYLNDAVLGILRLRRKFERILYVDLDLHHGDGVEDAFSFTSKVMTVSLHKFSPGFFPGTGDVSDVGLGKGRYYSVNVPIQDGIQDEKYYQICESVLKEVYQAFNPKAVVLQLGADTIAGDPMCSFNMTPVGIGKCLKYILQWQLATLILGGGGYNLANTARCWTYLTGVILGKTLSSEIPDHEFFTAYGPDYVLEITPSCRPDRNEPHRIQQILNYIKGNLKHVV
Test: Inhibition of His-tagged HDAC8 (unknown origin) expressed in Escherichia coli BL21(DE3) after 60 mins by MALDI mass spectrometry
Settings: not given

Compound | IC50
Nc1nc2ncc(CNc3ccc(C(=O)NCCCCCCCCC(=O)NO)cc3)nc2c(=O)[nH]1 | 7590 nM
Nc1nc2ncc(CNc3ccc(C(=O)N[C@@H](CCC(=O)NCCCCCCCC(=O)NO)C(=O)O)cc3)nc2c(=O)[nH]1 | 2370 nM
Nc1nc2ncc(CNc3ccc(C(=O)NCCCCCCCC(=O)NO)cc3)nc2c(=O)[nH]1 | 9380 nM
Nc1nc2ncc(CNc3ccc(C(=O)NCCCCCCC(=O)NO)cc3)nc2c(=O)[nH]1 | 1060 nM
Nc1nc2ncc(CNc3ccc(C(=O)N[C@@H](CCC(=O)NCCCCCCC(=O)NO)C(=O)O)cc3)nc2c(=O)[nH]1 | 2390 nM

Target: T3, Histone deacetylase 1 (Homo sapiens, UniProt Q13547)
T3 sequence (Q13547 whole entry): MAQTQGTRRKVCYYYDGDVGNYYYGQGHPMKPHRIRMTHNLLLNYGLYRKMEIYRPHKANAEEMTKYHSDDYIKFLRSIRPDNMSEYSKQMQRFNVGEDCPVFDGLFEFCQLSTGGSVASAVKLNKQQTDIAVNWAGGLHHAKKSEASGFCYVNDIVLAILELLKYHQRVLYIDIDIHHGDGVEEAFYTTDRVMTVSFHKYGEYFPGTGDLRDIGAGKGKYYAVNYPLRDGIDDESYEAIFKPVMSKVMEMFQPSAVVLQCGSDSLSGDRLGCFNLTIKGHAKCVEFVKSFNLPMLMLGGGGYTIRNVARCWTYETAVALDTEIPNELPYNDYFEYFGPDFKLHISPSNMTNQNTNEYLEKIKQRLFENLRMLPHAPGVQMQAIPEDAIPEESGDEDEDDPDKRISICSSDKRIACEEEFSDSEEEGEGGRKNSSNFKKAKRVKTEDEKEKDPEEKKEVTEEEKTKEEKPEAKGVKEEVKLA
Test: Inhibition of HDAC1 (unknown origin) after 60 mins by MALDI mass spectrometry
Settings: not given

Compound | IC50
Nc1nc2ncc(CNc3ccc(C(=O)NCCCCCC(=O)NO)cc3)nc2c(=O)[nH]1 | 79.6 nM
Nc1nc2ncc(CNc3ccc(C(=O)NCCCCCCCCC(=O)NO)cc3)nc2c(=O)[nH]1 | 524 nM
Nc1nc2ncc(CNc3ccc(C(=O)N[C@@H](CCC(=O)NCCCCCCCC(=O)NO)C(=O)O)cc3)nc2c(=O)[nH]1 | 1800 nM
Nc1nc2ncc(CNc3ccc(C(=O)NCCCCC(=O)NO)cc3)nc2c(=O)[nH]1 | 6150 nM
Nc1nc2ncc(CNc3ccc(C(=O)NCCCCCCCC(=O)NO)cc3)nc2c(=O)[nH]1 | 16.1 nM
Nc1nc2ncc(CNc3ccc(C(=O)NCCCCCCC(=O)NO)cc3)nc2c(=O)[nH]1 | 23.4 nM
Nc1nc2ncc(CNc3ccc(C(=O)N[C@@H](CCC(=O)NCCCCCCC(=O)NO)C(=O)O)cc3)nc2c(=O)[nH]1 | 1770 nM

Target: T3, Histone deacetylase 1
Test: Inhibition of His-tagged HDAC1 (unknown origin) expressed in Escherichia coli BL21(DE3) at 10 uM after 60 mins by MALDI mass spectrometry
Settings: not given
Procedure, shortened: (§2)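 Enzyme (250 nM) was incubated with inhibitor for 60 min at 37 °C in Tris-HCl pH 8.0 buffer containing NaCl, KCl, MgCl2 and BSA. Substrates were GRK(ac)FGC for HDAC1/HDAC8 and GRK(ac)YGC for HDAC6. Reactions were TSA-quenched, immobilized on maleimide SAMs and read by MALDI (SAMDI); deacetylation was taken as the product fraction.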

Compound | inhibition
Nc1nc2ncc(CNc3ccc(C(=O)NCCCCCCCCCC(=O)NO)cc3)nc2c(=O)[nH]1 | 53%
Nc1nc2ncc(CNc3ccc(C(=O)NCCCC(=O)NO)cc3)nc2c(=O)[nH]1 | 22.1%

Tested on: KB
Test: Cytotoxicity against human KB cells at 25 uM after 72 hrs by MTS assay in presence of folic acid
Settings: not given

Compound | Activity
Nc1nc2ncc(CNc3ccc(C(=O)NCCCCCCCC(=O)NO)cc3)nc2c(=O)[nH]1 | inactive

Target: T4, Protein deacetylase HDAC6 (Homo sapiens, UniProt Q9UBN7)
T4 sequence (Q9UBN7 whole entry): T1 sequence (whole entry)
Test: Inhibition of HDAC6 (unknown origin) after 60 mins by MALDI mass spectrometry
Settings: not given

Compound | IC50
Nc1nc2ncc(CNc3ccc(C(=O)NCCCCCC(=O)NO)cc3)nc2c(=O)[nH]1 | 43.6 nM
Nc1nc2ncc(CNc3ccc(C(=O)NCCCCCCCCC(=O)NO)cc3)nc2c(=O)[nH]1 | 10.2 nM
Nc1nc2ncc(CNc3ccc(C(=O)N[C@@H](CCC(=O)NCCCCCCCC(=O)NO)C(=O)O)cc3)nc2c(=O)[nH]1 | 193 nM
Nc1nc2ncc(CNc3ccc(C(=O)NCCCCCCCCCC(=O)NO)cc3)nc2c(=O)[nH]1 | 476 nM
Nc1nc2ncc(CNc3ccc(C(=O)NCCCCC(=O)NO)cc3)nc2c(=O)[nH]1 | 212 nM
Nc1nc2ncc(CNc3ccc(C(=O)NCCCCCCCC(=O)NO)cc3)nc2c(=O)[nH]1 | 55.4 nM
Nc1nc2ncc(CNc3ccc(C(=O)NCCCCCCC(=O)NO)cc3)nc2c(=O)[nH]1 | 12.2 nM
Nc1nc2ncc(CNc3ccc(C(=O)N[C@@H](CCC(=O)NCCCCCCC(=O)NO)C(=O)O)cc3)nc2c(=O)[nH]1 | 132 nM
Nc1nc2ncc(CNc3ccc(C(=O)NCCCC(=O)NO)cc3)nc2c(=O)[nH]1 | 1460 nM

Tested on: A549
Test: Cytotoxicity against human A549 cells at 100 uM after 72 hrs by MTS assay
Assay type: functional
Settings: A549, 72 h
Procedure, shortened: as §1

Compound | inhibition at 100 µM
Nc1nc2ncc(CNc3ccc(C(=O)NCCCCCCCC(=O)NO)cc3)nc2c(=O)[nH]1 | < 20%
Nc1nc2ncc(CNc3ccc(C(=O)NCCCCCCC(=O)NO)cc3)nc2c(=O)[nH]1 | < 20%

Tested on: KB
Test: Cytotoxicity against human KB cells after 72 hrs by MTS assay
Assay type: functional, cell-based
Settings: not given

Compound | IC50
Nc1nc2ncc(CNc3ccc(C(=O)NCCCCCCCC(=O)NO)cc3)nc2c(=O)[nH]1 | 30300 nM
Nc1nc2ncc(CNc3ccc(C(=O)NCCCCCCC(=O)NO)cc3)nc2c(=O)[nH]1 | 53700 nM

Target: T5, Histone deacetylase 8 (Homo sapiens) (UniProt Q9BY41)
T5 sequence (whole entry): T2 sequence (Q9BY41 whole entry)
Test: Inhibition of His-tagged HDAC8 (unknown origin) expressed in Escherichia coli BL21(DE3) at 10 uM after 60 mins by MALDI mass spectrometry
Settings: not given
Procedure, shortened: as §2

Compound | inhibition
Nc1nc2ncc(CNc3ccc(C(=O)NCCCCCC(=O)NO)cc3)nc2c(=O)[nH]1 | 41%
Nc1nc2ncc(CNc3ccc(C(=O)NCCCCCCCCCC(=O)NO)cc3)nc2c(=O)[nH]1 | 40%
Nc1nc2ncc(CNc3ccc(C(=O)NCCCCC(=O)NO)cc3)nc2c(=O)[nH]1 | 39%
Nc1nc2ncc(CNc3ccc(C(=O)NCCCC(=O)NO)cc3)nc2c(=O)[nH]1 | 25%

Tested on: HeLa
Test: Cytotoxicity against human HeLa cells at 100 uM after 72 hrs by MTS assay
Assay type: functional
Settings: not given
Procedure, shortened: as §1

Compound | inhibition at 100 µM
Nc1nc2ncc(CNc3ccc(C(=O)NCCCCCC(=O)NO)cc3)nc2c(=O)[nH]1 | < 20%
Nc1nc2ncc(CNc3ccc(C(=O)NCCCCCCCCC(=O)NO)cc3)nc2c(=O)[nH]1 | 35%
Nc1nc2ncc(CNc3ccc(C(=O)N[C@@H](CCC(=O)NCCCCCCCC(=O)NO)C(=O)O)cc3)nc2c(=O)[nH]1 | < 20%
Nc1nc2ncc(CNc3ccc(C(=O)NCCCCCCCCCC(=O)NO)cc3)nc2c(=O)[nH]1 | 36%
Nc1nc2ncc(CNc3ccc(C(=O)NCCCCC(=O)NO)cc3)nc2c(=O)[nH]1 | < 20%
Nc1nc2ncc(CNc3ccc(C(=O)NCCCCCCC(=O)NO)cc3)nc2c(=O)[nH]1 | 34%
Nc1nc2ncc(CNc3ccc(C(=O)N[C@@H](CCC(=O)NCCCCCCC(=O)NO)C(=O)O)cc3)nc2c(=O)[nH]1 | < 20%
Nc1nc2ncc(CNc3ccc(C(=O)NCCCC(=O)NO)cc3)nc2c(=O)[nH]1 | < 20%

Tested on: HeLa
Test: Cytotoxicity against human HeLa cells after 72 hrs by MTS assay
Assay type: functional, cell-based
Settings: not given

Compound | IC50
Nc1nc2ncc(CNc3ccc(C(=O)NCCCCCCCC(=O)NO)cc3)nc2c(=O)[nH]1 | 56600 nM
